Reference: ChEMBL document CHEMBL3297708, “Lead optimization of a novel series of imidazo[1,2-a]pyridine amides leading to a clinical candidate (Q203) as a multi- and extensively-drug-resistant anti-tuberculosis agent” (J Med Chem, 2014)
In brackets after ≈: the same amount, converted by molar mass.

Tests used:
[1] = tested on: Mycobacterium tuberculosis; assay: Antimycobacterial activity against Mycobacterium tuberculosis H37Rv in liquid broth culture medium; assay type: functional
Procedure, shortened: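 M. tuberculosis H37Rv replicating in liquid broth culture medium; MIC80 determined, i.e. concentration inhibiting 80% of growth.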

[2] = tested on: Mycobacterium tuberculosis; assay: Antimycobacterial activity against Mycobacterium tuberculosis H37Rv in macrophages; assay type: functional
Procedure, shortened: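 M. tuberculosis H37Rv replicating inside macrophages; intracellular MIC80 determined, i.e. concentration inhibiting 80% of growth.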

[3] = Half life in human liver microsomes; assay type: ADME
Procedure, shortened: (§1)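 Metabolic stability measured by incubation in human or mouse liver microsomal preparations; half-life reported.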

[4] = Half life in mouse liver microsomes; assay type: ADME; procedure, shortened: as §1
[5] = Solubility of the compound in aqueous solution at pH 2.1; assay type: physicochemical
[6] = Solubility of the compound in phosphate buffer at pH 7.4; assay type: physicochemical
Cytochrome P450 2D6 = Cytochrome P450 2D6 (Homo sapiens, UniProt P10635); assay: Inhibition of recombinant CYP2D6 (unknown origin) by LC/MS/MS analysis; assay type: ADME
Procedure, shortened: (§2)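 Recombinant CYP enzymes (5 pmol/mL) with substrate, in 100 mM potassium phosphate pH 7.4, 3.3 mM MgCl2, with or without 1 mM NADPH; incubated 10 min (CYP1A2, CYP2C9), 20 min (CYP2C19, CYP2D6), or 3 min (CYP3A4); stopped with cold stop solution containing tolbutamide internal standard; metabolite measured by LC-MS/MS.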

Cytochrome P450 3A4 = Cytochrome P450 3A4 (Homo sapiens, UniProt P08684); assay: Inhibition of recombinant CYP3A4 (unknown origin) by LC/MS/MS analysis; assay type: ADME; procedure, shortened: as §2
Cytochrome P450 1A2 = biological target: T1, Cytochrome P450 1A2 (Homo sapiens, UniProt P05177); assay: Inhibition of recombinant CYP1A2 (unknown origin) by LC/MS/MS analysis; assay type: ADME; procedure, shortened: as §2
T1 sequence (P05177 whole entry): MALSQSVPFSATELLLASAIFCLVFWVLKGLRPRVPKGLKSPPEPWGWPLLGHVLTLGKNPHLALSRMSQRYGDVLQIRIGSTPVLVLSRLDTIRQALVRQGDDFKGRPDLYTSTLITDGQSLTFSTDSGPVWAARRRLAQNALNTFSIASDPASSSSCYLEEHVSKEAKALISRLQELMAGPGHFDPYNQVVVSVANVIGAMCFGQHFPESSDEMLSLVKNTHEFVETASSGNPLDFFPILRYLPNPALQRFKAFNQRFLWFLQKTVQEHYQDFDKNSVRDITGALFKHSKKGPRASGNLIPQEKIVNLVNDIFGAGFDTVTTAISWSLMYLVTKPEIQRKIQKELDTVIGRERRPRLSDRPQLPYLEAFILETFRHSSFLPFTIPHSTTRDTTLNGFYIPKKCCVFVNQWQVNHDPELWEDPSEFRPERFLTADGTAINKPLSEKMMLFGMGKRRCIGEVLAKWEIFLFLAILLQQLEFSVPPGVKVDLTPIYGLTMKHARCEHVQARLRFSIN

Cytochrome P450 2C19 = Cytochrome P450 2C19 (Homo sapiens, UniProt P33261); assay: Inhibition of recombinant CYP2C19 (unknown origin) by LC/MS/MS analysis; assay type: ADME; procedure, shortened: as §2
Cytochrome P450 2C9 = Cytochrome P450 2C9 (Homo sapiens, UniProt P11712); assay: Inhibition of recombinant CYP2C9 (unknown origin) by LC/MS/MS analysis; assay type: ADME; procedure, shortened: as §2
Chain of Cytochrome P450 2C9 (P11712 whole entry): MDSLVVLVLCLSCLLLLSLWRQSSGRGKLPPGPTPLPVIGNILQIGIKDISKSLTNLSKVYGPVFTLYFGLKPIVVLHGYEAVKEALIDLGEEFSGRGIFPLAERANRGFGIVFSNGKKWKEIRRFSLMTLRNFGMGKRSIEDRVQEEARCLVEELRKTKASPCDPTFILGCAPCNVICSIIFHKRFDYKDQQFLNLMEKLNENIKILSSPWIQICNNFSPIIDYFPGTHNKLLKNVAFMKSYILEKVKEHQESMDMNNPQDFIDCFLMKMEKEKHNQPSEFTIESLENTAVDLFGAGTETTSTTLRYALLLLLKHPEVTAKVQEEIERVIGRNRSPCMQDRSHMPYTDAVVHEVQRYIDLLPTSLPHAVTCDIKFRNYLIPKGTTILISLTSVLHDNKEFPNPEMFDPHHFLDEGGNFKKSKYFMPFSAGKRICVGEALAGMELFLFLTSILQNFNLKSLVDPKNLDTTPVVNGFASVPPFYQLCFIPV

Chain of Cytochrome P450 2D6 (P10635 whole entry): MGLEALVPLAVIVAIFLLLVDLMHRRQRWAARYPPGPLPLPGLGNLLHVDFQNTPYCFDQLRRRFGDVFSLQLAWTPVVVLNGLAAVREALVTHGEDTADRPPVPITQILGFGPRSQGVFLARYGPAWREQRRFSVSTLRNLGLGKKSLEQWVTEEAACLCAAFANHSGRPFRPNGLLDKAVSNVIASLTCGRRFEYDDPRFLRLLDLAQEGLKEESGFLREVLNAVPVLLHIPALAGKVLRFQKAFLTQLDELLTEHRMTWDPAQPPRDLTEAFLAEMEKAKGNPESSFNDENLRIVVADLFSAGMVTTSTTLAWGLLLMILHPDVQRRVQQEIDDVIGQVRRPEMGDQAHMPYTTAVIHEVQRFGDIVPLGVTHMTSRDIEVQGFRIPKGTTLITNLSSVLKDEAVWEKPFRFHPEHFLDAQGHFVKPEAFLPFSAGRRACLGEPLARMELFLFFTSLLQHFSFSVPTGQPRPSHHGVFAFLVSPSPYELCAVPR
Chain of Cytochrome P450 3A4 (P08684 whole entry): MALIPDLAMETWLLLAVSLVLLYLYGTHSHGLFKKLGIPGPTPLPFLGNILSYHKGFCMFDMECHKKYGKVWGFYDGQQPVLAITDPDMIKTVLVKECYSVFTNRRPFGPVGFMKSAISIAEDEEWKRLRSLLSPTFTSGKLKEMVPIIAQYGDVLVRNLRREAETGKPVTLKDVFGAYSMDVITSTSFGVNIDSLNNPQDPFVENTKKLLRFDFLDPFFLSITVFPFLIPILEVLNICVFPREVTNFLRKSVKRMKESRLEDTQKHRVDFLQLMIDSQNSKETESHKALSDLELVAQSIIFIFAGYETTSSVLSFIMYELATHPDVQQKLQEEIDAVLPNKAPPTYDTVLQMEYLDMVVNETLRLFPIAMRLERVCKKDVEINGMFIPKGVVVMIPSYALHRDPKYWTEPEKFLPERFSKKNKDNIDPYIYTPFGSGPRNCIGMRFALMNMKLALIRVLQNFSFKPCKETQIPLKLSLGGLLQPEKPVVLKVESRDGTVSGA
Chain of Cytochrome P450 2C19 (P33261 whole entry): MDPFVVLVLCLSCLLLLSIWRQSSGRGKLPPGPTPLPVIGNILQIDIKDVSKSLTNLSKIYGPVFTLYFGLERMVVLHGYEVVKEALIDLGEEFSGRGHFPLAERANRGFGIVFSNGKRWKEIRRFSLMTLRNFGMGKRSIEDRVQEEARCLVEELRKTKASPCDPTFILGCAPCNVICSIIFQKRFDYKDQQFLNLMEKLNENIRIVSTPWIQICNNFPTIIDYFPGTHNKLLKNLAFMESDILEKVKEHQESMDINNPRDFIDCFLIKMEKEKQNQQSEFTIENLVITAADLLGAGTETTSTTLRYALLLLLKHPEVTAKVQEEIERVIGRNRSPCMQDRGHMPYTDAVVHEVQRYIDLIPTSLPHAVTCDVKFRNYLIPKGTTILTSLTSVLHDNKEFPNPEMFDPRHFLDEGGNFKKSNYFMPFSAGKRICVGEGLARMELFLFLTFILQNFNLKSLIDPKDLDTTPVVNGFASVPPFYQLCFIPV

| Structure (SMILES) | MIC80 [1] [µM] | MIC80 [2] [µM] | half-life [3] [min] | half-life [4] [min] | solubility [5] [µg/mL] | solubility [6] [µg/mL] | IC50 (Cytochrome P450 2D6) [nM] | IC50 (Cytochrome P450 3A4) [nM] | IC50 (Cytochrome P450 1A2) [nM] | IC50 (Cytochrome P450 2C19) [nM] | IC50 (Cytochrome P450 2C9) [nM] |
| --- | --- | --- | --- | --- | --- | --- | --- | --- | --- | --- | --- |
| CCc1nc2cc(Cl)ccn2c1C(=O)NCc1ccc(-c2ccc(C(=O)O)cc2)cc1 | 0.25 (≈ 108 ng/mL) | 0.217 (≈ 94.2 ng/mL) | > 120 | > 120 |  |  |  |  |  |  |  |
| CCc1nc2ccc(Cl)cn2c1CC(=O)NCc1ccc(-c2ccccc2)cc1 | > 10 | > 10 |  |  |  |  |  |  |  |  |  |
| CCc1nc2ccc(Cl)cn2c1C(=O)NCc1ccc(-c2ccc(C)cc2)cc1 | 0.0007 (≈ 0.283 ng/mL) | 0.00043 (≈ 0.174 ng/mL) | 30.5 | 40.6 | 1.42 (≈ 3.52 µM) | 1.56 (≈ 3.86 µM) |  |  |  |  |  |
| CCc1nc2ccc(Cl)cn2c1C(=O)Nc1ccc(-c2ccccc2)cc1 | > 10 | > 10 |  |  |  |  |  |  |  |  |  |
| CCc1nc2ccc(Cl)cn2c1NC(=O)Cc1ccc(-c2ccccc2)cc1 | 1.67 (≈ 651 ng/mL) | 0.69 (≈ 269 ng/mL) |  |  |  |  |  |  |  |  |  |
| CCc1nc2cc(Cl)ccn2c1C(=O)NCc1ccc(-c2ccncc2)cc1 | 2.22 (≈ 868 ng/mL) | 0.74 (≈ 289 ng/mL) | 28.9 |  |  |  |  |  |  |  |  |
| CCc1nc2cc(Cl)ccn2c1C(=O)NCc1ccc(N2CCC(c3ccc(F)cc3)CC2)cc1 | 0.54 (≈ 265 ng/mL) | 0.00066 (≈ 0.324 ng/mL) | 6.8 | 18.4 |  |  | > 40000 | 2070 | > 40000 | 600 | 500 |
| CCc1nc2cc(Cl)ccn2c1C(=O)NCc1ccc(N2CCCCC2)cc1 | 0.016 (≈ 6.35 ng/mL) | 0.0082 (≈ 3.25 ng/mL) | 13.2 | 2.3 |  |  |  |  |  |  |  |
| CCc1nc2ccc(Cl)cn2c1C(=O)NCc1ccc(N2CCN(c3ccc(OC(F)(F)F)cc3)CC2)cc1 | < 0.0005 | 0.00023 (≈ 0.128 ng/mL) | > 120 | > 60 | 12.1 (≈ 21.6 µM) | 1.1 (≈ 1.97 µM) | > 40000 | 11500 | > 40000 | > 40000 | 570 |
| CCc1nc2cc(Cl)ccn2c1C(=O)NCc1ccc(N2CC3CCCCC3C2)cc1 (centres undefined) | 0.025 (≈ 10.9 ng/mL) | 0.0094 (≈ 4.11 ng/mL) | 14.9 | 6.3 |  |  |  |  |  |  |  |
| CCc1nc2ccc(Cl)cn2c1C(=O)NCc1ccc(N2CCN(c3ccc(F)cc3)CC2)cc1 | < 0.0005 | 0.0003 (≈ 0.148 ng/mL) | > 120 | 33.3 | 38.5 (≈ 78.3 µM) | 1.31 (≈ 2.66 µM) | > 40000 | 490 | > 40000 | 1320 | 1330 |
| CCc1nc2ccc(Cl)cn2c1CC(=O)Nc1ccc(-c2ccccc2)cc1 | > 10 | > 10 |  |  |  |  |  |  |  |  |  |
| CCc1nc2cc(Cl)ccn2c1C(=O)NCc1ccc(N2CCC(C(F)(F)F)CC2)cc1 | 0.0008 (≈ 0.372 ng/mL) | 0.00047 (≈ 0.219 ng/mL) | 6.5 | 5.1 |  |  |  |  |  |  |  |
| CCc1nc2ccc(Cl)cn2c1C(=O)NCc1ccc(-c2ccccc2Cl)cc1 | 0.043 (≈ 18.2 ng/mL) | 0.0093 (≈ 3.95 ng/mL) | 38.9 | 13.1 |  |  |  |  |  |  |  |
| CCc1nc2cc(Cl)ccn2c1C(=O)NCc1ccc(N2CCN(C(C)C)CC2)cc1 | 3 (≈ 1320 ng/mL) | 0.14 (≈ 61.6 ng/mL) | > 120 | 8.9 |  |  |  |  |  |  |  |
| CC(C)c1nc2ccccn2c1C(=O)NCc1ccc(-c2ccccc2)cc1 | 3.13 (≈ 1160 ng/mL) | 3.13 (≈ 1160 ng/mL) | 31.6 |  |  |  |  |  |  |  |  |
| CCc1nc2cc(Cl)ccn2c1C(=O)NCc1ccc(N2CCN(c3ccc(OC(F)(F)F)cc3)CC2)cc1 | 0.0018 (≈ 1 ng/mL) | 0.00011 (≈ 0.0614 ng/mL) | > 120 | > 60 |  |  | > 40000 | > 40000 | > 40000 | > 40000 | 170 |
| Cc1nc2ccc(Cl)cn2c1C(=O)NCc1ccc(-c2ccccc2)cc1 | 0.175 (≈ 65.8 ng/mL) | 0.042 (≈ 15.8 ng/mL) | > 120 | > 60 |  |  |  |  |  |  |  |
| CCc1nc2ccc(Cl)cn2c1C(=O)NCc1ccc(-c2ccc(Cl)cc2)cc1 | 0.0009 (≈ 0.382 ng/mL) | 0.00045 (≈ 0.191 ng/mL) | 83 | > 60 | 1.42 (≈ 3.35 µM) | 1.97 (≈ 4.64 µM) |  |  |  |  |  |
